SENP6 block – inhibitors of human SENP6 protease | Recombinant SENP6 catalytic domain, aminoluciferin luminescence | inhibition, % at 10 µM | 330,000 compounds, 1.8% hits;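 active = inhibition above about 50% at the single tested dose, limit read from the data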;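 note: plate controls were DMSO wells with enzyme for no effect and DMSO wells lacking enzyme for full effect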
Target sequence (Q9GZR1 628-1112 limits assumed): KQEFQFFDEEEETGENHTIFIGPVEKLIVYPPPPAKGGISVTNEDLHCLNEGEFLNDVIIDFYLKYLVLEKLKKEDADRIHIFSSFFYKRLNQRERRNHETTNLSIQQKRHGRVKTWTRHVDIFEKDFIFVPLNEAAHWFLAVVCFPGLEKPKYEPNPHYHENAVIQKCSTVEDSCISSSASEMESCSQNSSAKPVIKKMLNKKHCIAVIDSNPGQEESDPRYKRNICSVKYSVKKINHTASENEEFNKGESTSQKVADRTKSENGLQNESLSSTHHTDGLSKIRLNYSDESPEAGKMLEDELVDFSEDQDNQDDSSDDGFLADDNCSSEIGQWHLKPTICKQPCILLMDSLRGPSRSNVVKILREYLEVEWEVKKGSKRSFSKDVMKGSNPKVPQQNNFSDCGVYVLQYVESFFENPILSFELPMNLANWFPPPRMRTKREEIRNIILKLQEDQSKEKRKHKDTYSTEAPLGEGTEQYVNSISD
SENP7 block – inhibitors of human SENP7 protease; AID 434973; 330,000 compounds, 1.5% hits; recombinant SENP7, Z-RLRGG-aminoluciferin luminescence, 40 min; Q9BQF6; inhibition, % at 5 µM;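 active = inhibition above about 50% at the single test dose, limit read from the data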;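 note: plate controls were DMSO with enzyme for no effect and no enzyme buffer wells for full effect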
SENP1 FRET inh – inhibitors of human SENP1 SUMO protease catalytic domain. AID 624204. 360,000 compounds, 0.21% hits. Q9P0U3. recombinant SENP1 catalytic domain, CyPet-SUMO1-YPet FRET cleavage. inhibition, % at 10 µM;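 active = inhibition at least 30% at 10 µM, raw YFP signal under a set limit, fluorescence ratio 0.5 to 1.5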;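 note: 0% = enzyme with DMSO and 100% = no enzyme wells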
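Material: hSENP1 catalytic domain, recombinant; medium: Tris pH 8 with BME, BSA, NP40 and catalase; compound: single concentration of 10 µM compound, 0.5% DMSO final; technique: FRET read of cyan and yellow fluorescence; timing: 50 min enzyme reaction, room temperature, light-protected; reagent: SFCypet-SUMO1-SFYpet substrate at 25 nM; control set: no-enzyme low, enzyme-DMSO high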
SENP8 block-1 – inhibitors of human SENP8 protease | 360,000 compounds, 0.64% hits | recombinant SENP8, Nedd8 substrate fluorescence | inhibition, % at 20 µM; in the data active = inhibition mostly above about 40%, no sharp cut-off; inactive = mostly below about 27%
SENP8 block-2 – blocks the human protease SENP8 | AID 2540 | 330,000 compounds, 1.2% hits | Q96LD8 | inhibition, % at 10 µM | purified SENP8, Z-RLRGG-aminoluciferin cleavage, luminescence; in the data active = inhibition above about 50%
SENP8 conf – confirmation of human SENP8 protease inhibitors; shares compounds with SENP7 block; Recombinant SENP8, Z-RLRGG-aminoluciferin luminescence, 60 min; inhibition, % at 12.5 µM; 6,200 compounds, 40% hits;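 active = mean inhibition across replicates above about 50%, limit read from the data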
SENP6 confirm – human SENP6 inhibition, confirmed. shares compounds with SENP7 block. 6,200 compounds, 58% hits. inhibition, % at 12.5 µM. recombinant SENP6, Z-RLRGG-aminoluciferin luminescence
SENP7 confirm – human SENP7 inhibition, confirmed. 6,200 compounds, 69% hits. shares compounds with SENP7 block. recombinant SENP7, Z-RLRGG-aminoluciferin luminescence, 40 min. AID 488917. inhibition, % at 12.5 µM
Casp3 select – inhibits human caspase-3 in SENP selectivity test; shares compounds with SENP7 block; purified caspase-3, Z-DEVD-aminoluciferin luminescence, 60 min; inhibition, % at 12.5 µM; 6,200 compounds, 60% hits; AID 488918;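 active = mean inhibition above about 50%, limit read from the data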;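 note: plate controls were enzyme with DMSO for no effect and wells without caspase-3 for full effect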
Luc interf – interferes with luciferase luminescence in SENP counter-screen | 6,200 compounds, 39% hits | inhibition, % at 12.5 µM | AID 488919 | shares compounds with SENP7 block | Pre-incubated SENP8/Z-RLRGG-aminoluciferin, luciferase luminescence interference;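 active = mean inhibition above about 50% when retested at one dose, limit read from the data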;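 note: plate controls were DMSO wells with completed reaction for no effect and substrate without enzyme for full effect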
Active calls of the source: *. The list is not random: actives were taken first. Their share in the collection is about 2.5%.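 Rule for the calls, unless noted: active = mean inhibition above about 50% in the one-dose retest (limit read from the data); inactive = the rest.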

Screening O=c1c(O)c(-c2ccccc2)oc2cc(O)cc(O)c12 returned SENP6 block 17.0, SENP7 block -8.1, SENP1 FRET inh 8.8, SENP8 block-1 36.5 and SENP8 block-2 10.3.
`CCOc1ccc(C(=O)Nc2cc(C)on2)cc1` gave SENP6 block 47.4, SENP7 block 53.9*, SENP1 FRET inh 4.1, SENP8 block-1 9.5, SENP8 block-2 12.7, SENP8 conf -24.0, SENP6 confirm 16.9, SENP7 confirm 56.6*, Casp3 select 73.9* and Luc interf -5.9.
For Cc1ccc2nc(NC(=O)c3ccccc3F)sc2c1 the results were SENP6 block 86.3*, SENP7 block 90.8*, SENP1 FRET inh 0.0, SENP8 block-1 -34.3, SENP8 block-2 80.9*, SENP8 conf 22.0, SENP6 confirm 76.5*, SENP7 confirm 50.2*, Casp3 select 63.9* and Luc interf 7.3.
O=C(c1ccccc1)c1cnc(-c2ccccc2)s1 was read as SENP6 block 93.4*, SENP7 block 95.9*, SENP1 FRET inh -0.1, SENP8 block-1 6.2, SENP8 block-2 88.8*, SENP8 conf 53.5*, SENP6 confirm 49.6, SENP7 confirm 73.2*, Casp3 select 62.2* and Luc interf 20.1.
ClCc1ncc(-c2ccc(Cl)cc2)o1 was read as SENP6 block -19.5, SENP7 block 3.5, SENP1 FRET inh -1.4, SENP8 block-1 4.4 and SENP8 block-2 -10.0.
Screening CC(=O)Nc1cccc(C(=O)OCC(=O)c2ccccc2Cl)c1 returned SENP6 block -3.1, SENP7 block 61.4*, SENP1 FRET inh 2.3, SENP8 block-1 13.2, SENP8 block-2 46.7, SENP8 conf 72.2*, SENP6 confirm 38.8, SENP7 confirm 89.2*, Casp3 select 69.9* and Luc interf 73.6*.
For Cc1ccc(NC2=Nc3ccccc3CC2)cc1 the results were SENP6 block 51.7*, SENP7 block 37.0, SENP1 FRET inh -1.0, SENP8 block-1 12.1, SENP8 block-2 43.4, SENP8 conf 64.1*, SENP6 confirm 61.0*, SENP7 confirm 88.5*, Casp3 select 84.2* and Luc interf 42.2.
CC(C)C[C@@H](CO)N1CCN(Cc2ccc([N+](=O)[O-])cc2)CCC1=O was read as SENP6 block -9.8, SENP7 block 10.7, SENP1 FRET inh 3.6, SENP8 block-1 -3.0 and SENP8 block-2 -2.9.
For CCc1cc(C(=O)N=Nc2c(O)[nH]c3ccc([N+](=O)[O-])cc23)c2ccccc2n1 the results were SENP6 block 0.0, SENP7 block 4.1, SENP1 FRET inh 4.7, SENP8 block-1 19.2 and SENP8 block-2 1.6.
`COc1cc(OC)cc(C(=O)Nc2nnc(SCC(=O)NCc3ccco3)s2)c1` gave SENP6 block -1.6, SENP7 block 2.2, SENP1 FRET inh 3.9, SENP8 block-1 -63.7 and SENP8 block-2 -1.8.
`O=C(COC(=O)c1ccc(=O)[nH]c1)Nc1cccc(S(=O)(=O)N2CCOCC2)c1` gave SENP6 block 4.1, SENP7 block 9.6, SENP1 FRET inh -0.2, SENP8 block-1 31.4 and SENP8 block-2 -1.6.
`COc1cc2c3c(c1OC)C(=O)CC3CCCC2` (centres undefined) gave SENP1 FRET inh -2.5 and SENP8 block-1 -415.4.
N#Cc1c(-c2ccco2)ccn(Cc2cccc(F)c2)c1=O was read as SENP6 block 3.3, SENP7 block 0.7, SENP1 FRET inh -1.3, SENP8 block-1 -430.3 and SENP8 block-2 -7.2.

Screening results from PubChem.
